From ChEMBL document CHEMBL2029239, “Identification, design and biological evaluation of bisaryl quinolones targeting Plasmodium falciparum type II NADH:quinone oxidoreductase (PfNDH2)” (J Med Chem, 2012)

Assays:
[1] = Inhibition of Plasmodium falciparum recombinant NDH2 expressed in Escherichia coli F571 using decyclubiquinone as substrate at 1 min by spectrophotometry
[2] = system: Plasmodium falciparum; assay: Antimalarial activity against blood stage forms of Plasmodium falciparum 3D7; type: functional, organism-based
[3] = system: Plasmodium berghei; assay: Antimalarial activity against Plasmodium berghei infected in CD1 mouse assessed as decrease in parasitemia at 20 mg/kg, po administered using 5% DMSO and 5% EtOH in tetraglycol vehicle measured on day 4 relative to control; type: functional; design: scale not given: the % may be the effect or the level left
How it was run: (§1)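 Peters' standard 4-day suppressive test in male CD-1 mice infected with Plasmodium berghei by intraperitoneal injection. Compound given orally at 20 mg/kg, with 5 mice per group. Read-out is % parasite clearance on day 4. Vehicles were SSV (often as suspensions), DET (fully dissolved) or sodium carbonate solution, as specified in each line.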

[4] = system: Plasmodium berghei; assay: Antimalarial activity against Plasmodium berghei infected in CD1 mouse assessed as decrease in parasitemia at 20 mg/kg, po administered using standard suspension vehicle measured on day 4 relative to control; type: functional; design: scale not given: the % may be the effect or the level left; how it was run: as §1
[5] = system: Plasmodium falciparum; assay: Antimalarial activity against atoquinone-resistant Plasmodium falciparum TM90C2B; type: functional, organism-based
[6] = system: Plasmodium falciparum; assay: Antimalarial activity against chloroquine-resistant Plasmodium falciparum W2; type: functional, organism-based
[7] = system: Plasmodium berghei; assay: Antimalarial activity against Plasmodium berghei infected in CD1 mouse assessed as decrease in parasitemia at 20 mg/kg, po administered using Na2CO3 vehicle measured on day 4 relative to control; type: functional; design: scale not given: the % may be the effect or the level left; how it was run: as §1
[8] = Inhibition of Plasmodium falciparum cytochrome b-c1 complex using decylubiquinol as substrate by spectrophotometry

SMILES	IC50 [1] [µM]	IC50 [2] [µM]	IC50 [5] [µM]	further results
Cc1c(-c2ccc(Cc3cccc(OCCN4CCOCC4)c3)cc2)[nH]c2ccccc2c1=O	0.279	0.355		
Cc1c(-c2ccc(Cc3ccc(OC(F)(F)F)cc3)cc2)[nH]c2cc(C(F)(F)F)ccc2c1=O		0.212		
O=C1C(O)=C([C@H]2CC[C@H](c3ccc(Cl)cc3)CC2)C(=O)c2ccccc21 [ATOVAQUONE]				Activity [3]: 100%; Activity [4]: 100%
Cc1c(-c2cccc(Cc3ccc(OC(F)(F)F)cc3)c2)[nH]c2ccc(Cl)cc2c1=O		0.0084	0.031	
Cc1c(-c2ccc(Cc3ccccc3)cc2)[nH]c2ccccc2c1=O	0.0274	0.107	0.416	
Cc1[nH]c2ccccc2c(=O)c1-c1ccc(Cc2ccc(OC(F)(F)F)cc2)cc1	0.492	0.036		IC50 [6]: 0.042 µM
O=c1c(-c2ccc(Oc3ccc(OC(F)(F)F)cc3)cc2)c(CO)[nH]c2ccccc12	> 56	0.091		
Cc1c(-c2ccc(Oc3cccc(OCCN4CCOCC4)c3)cc2)[nH]c2ccccc2c1=O		0.719		
COc1ccc(-c2cc(=O)c3ccccc3[nH]2)cc1		> 1		
O=c1cc(-c2ccc(Cc3ccc(OC(F)(F)F)cc3)cc2)n(O)c2ccccc12	0.071	0.263	0.403	
COc1ccc(Cc2ccc(-c3[nH]c4ccccc4c(=O)c3C)cc2)cc1	0.113	0.037	0.577	
CCOC(=O)c1c(-c2ccc(Cc3ccc(OC(F)(F)F)cc3)cc2)[nH]c2ccccc2c1=O	0.268	0.0396	1.4	
COc1ccc(-c2[nH]c3ncccc3c(=O)c2C)cc1		> 1		
Cc1c(-c2ccc(Cc3ccc(F)cc3)cc2)[nH]c2ncccc2c1=O		0.506		
Cc1c(-c2ccc(Cc3ccc(OC(F)(F)F)cc3)cc2)n(O)c2ccccc2c1=O	0.0552	0.022	0.217	IC50 [6]: 0.008 µM
Cc1c(-c2ccc(Cc3ccc(OC(F)(F)F)cc3)cc2)nc2cc(Cl)ccc2c1OP(=O)(O)O				Activity [7]: 100%
COc1cccc2c(=O)c(C)c(-c3ccc(Cc4ccc(OC(F)(F)F)cc4)cc3)[nH]c12		0.381		
O=c1c(CO)c(-c2ccc(Cc3ccc(OC(F)(F)F)cc3)cc2)[nH]c2cc(Cl)ccc12		0.063	0.33	
COc1cccc2[nH]c(-c3ccc(Cc4ccc(OC(F)(F)F)cc4)cc3)c(C)c(=O)c12		0.664		
Cc1c(-c2ccc(Cc3ccc(OC(F)(F)F)cc3)cc2)[nH]c2c(O)cccc2c1=O		0.819		
Cc1c(-c2ccc(Cc3ccc(OC(F)(F)F)cc3)cc2)[nH]c2ncccc2c1=O	0.097	0.407	1.88	
O=c1cc(-c2ccc(Cc3ccc(OC(F)(F)F)cc3)cc2)[nH]c2cc(O)c(F)cc12		> 1		
Cc1c(-c2ccc(Oc3ccc(Cl)cc3)cc2)[nH]c2ccccc2c1=O	0.036	0.23	0.797	

SMILES	IC50 [1] [µM]	IC50 [2] [µM]	IC50 [5] [µM]	further results
O=c1cc(-c2ccc(Cc3ccc(OC(F)(F)F)cc3)cc2)[nH]c2ccc(N3CCNCC3)cc12		0.43		
O=c1c(Cl)c(-c2ccc(Cc3ccc(OC(F)(F)F)cc3)cc2)[nH]c2ccccc12	0.137	0.019	0.328	IC50 [6]: 0.022 µM
O=c1cc(-c2ccc(Cc3ccc(CO)cc3)cc2)[nH]c2ccccc12		> 1		
Cc1c(-c2ccc(Cc3ccc(OC(F)(F)F)cc3)cc2)c(=O)c2ccccc2n1O	0.0135	0.175	0.67	
COC(=O)c1ccc(Cc2ccc(-c3cc(=O)c4ccccc4[nH]3)cc2)cc1	0.019	0.272		
Cc1c(-c2ccc(Cc3ccc(OC(F)(F)F)cc3)cc2)nc2cc(Cl)ccc2c1OC(=O)N1CCOCC1				Activity [7]: 100%
O=c1cc(-c2ccc(Cc3ccc(OC(F)(F)F)cc3)cc2)[nH]c2cc(F)c(F)cc12		0.016	0.626	
Cc1c(-c2ccc(Cc3ccc(OC(F)(F)F)cc3)cc2)n(O)c2cc(Cl)ccc2c1=O		0.149	> 1	
Cc1c(-c2ccc(Cc3ccc(F)cc3)cc2)[nH]c2cc(Cl)ccc2c1=O	0.196			
O=c1cc(-c2ccc(Cc3ccc(OC(F)(F)F)cc3)cc2)[nH]c2ccccc12	0.0062	0.048	0.251	IC50 [8]: 0.0139 µM; IC50 [6]: 0.036 µM
Cc1c(-c2ccc(Cc3ccc(OC(F)(F)F)cc3)cc2)[nH]c2cc(Cl)c(F)cc2c1=O		0.038		
CC(=O)Oc1cccc2c(=O)c(C)c(-c3ccc(Cc4ccc(OC(F)(F)F)cc4)cc3)[nH]c12		0.408		
Cc1c(-c2ccc(Cc3ccc(OC(F)(F)F)cc3)cc2)[nH]c2cc(F)ccc2c1=O	0.0121	0.069	0.191	
O=c1c(CO)c(-c2ccc(Oc3ccc(OC(F)(F)F)cc3)cc2)[nH]c2cc(Cl)ccc12		0.2		
Cc1c(-c2ccc(C(F)(F)F)cc2)[nH]c2ccccc2c1=O	0.0885	0.752		
O=c1cc(-c2ccc(C(F)(F)F)cc2)[nH]c2ccccc12	0.0529	0.579		
O=c1cc(-c2ccc(Cc3ccc(OC(F)(F)F)cc3)cc2)[nH]c2cc(Cl)c(Cl)cc12	0.173	0.028		
O=c1c(Cl)c(-c2ccc(OC(F)(F)F)cc2)[nH]c2ccccc12	0.253	0.513		
Cc1c(-c2cccc(Cc3ccc(OC(F)(F)F)cc3)c2)[nH]c2ccccc2c1=O	0.05	0.026	0.065	IC50 [8]: 0.219 µM
Cc1[nH]c2ccccc2c(=O)c1-c1ccc(Oc2ccc(OC(F)(F)F)cc2)cc1	0.19	0.01		IC50 [6]: 0.034 µM
COc1ccc2c(=O)c(C)c(-c3ccc(Cc4ccc(OC(F)(F)F)cc4)cc3)[nH]c2c1		0.008		IC50 [6]: 0.013 µM
COc1ccc(-c2[nH]c3ccccc3c(=O)c2Cl)cc1	1.67	0.56		
Cc1c(-c2cccc(Cc3ccc(OC(F)(F)F)cc3)c2)[nH]c2cc(Cl)ccc2c1=O		0.034	0.094	

SMILES	IC50 [1] [µM]	IC50 [2] [µM]	IC50 [5] [µM]	further results
O=c1cc(-c2ccc(Cc3ccc(OC(F)(F)F)cc3)cc2)[nH]c2cc(N3CCNCC3)ccc12		0.443		
O=c1cc(-c2ccc(OC(F)(F)F)cc2)[nH]c2ccccc12	0.0479	0.675		
Cc1c(-c2ccc(Br)cc2)[nH]c2ncccc2c1=O		> 1		
CCOC(=O)c1c(-c2ccc(Cc3ccc(OC(F)(F)F)cc3)cc2)[nH]c2cc(Cl)ccc2c1=O		0.026	0.092	
Cc1c(-c2ccc(Cc3ccc(OC(F)(F)F)cc3)cc2F)[nH]c2cc(Cl)ccc2c1=O		0.03		
Cc1c(-c2ccc(C(F)(F)F)cc2)[nH]c2ncccc2c1=O		> 1		
O=c1cc(-c2ccc(O)cc2)[nH]c2ccccc12		> 1		
Cc1c(-c2ccc(OC(F)(F)F)cc2)[nH]c2ncccc2c1=O		> 1		
CCOC(=O)Oc1c(-c2ccc(Cc3ccc(OC(F)(F)F)cc3)cc2)c(C)nc2ccccc12		0.027	0.224	
Cc1c(-c2ccc(Cc3ccc(OC(F)(F)F)cc3)cc2)[nH]c2ccc(O)cc2c1=O		0.465		
O=c1c(-c2ccc(Oc3ccc(OC(F)(F)F)cc3)cc2)c[nH]c2ccccc12		0.797		
Cc1c(-c2ccc(OC(F)(F)F)cc2)[nH]c2ccccc2c1=O		> 1		
Cc1c(-c2ccc(Oc3ccc(OCCN4CCOCC4)cc3)cc2)[nH]c2ccccc2c1=O		> 1		
Cc1c(-c2ccc(Cc3ccc(OC(F)(F)F)cc3)cc2)[nH]c2cc(F)c(Cl)cc2c1=O		0.07		
CCOC(=O)Oc1c(C)c(-c2ccc(Cc3ccc(OC(F)(F)F)cc3)cc2)nc2ccccc12		0.027	0.0068	
Cc1c(-c2ccc(Cc3ccc(F)cc3)cc2)[nH]c2ccccc2c1=O	< 0.001	0.083	0.273	IC50 [8]: 0.0255 µM
CCOC(=O)Oc1c(C)c(-c2ccc(Oc3ccc(OC(F)(F)F)cc3)cc2)nc2ccccc12		0.06	0.406	
Cc1c(-c2ccc(Cc3ccc(OC(F)(F)F)cc3)cc2)[nH]c2ccc(C(F)(F)F)cc2c1=O		0.654		
Cc1c(-c2ccc(Cc3ccc(OC(F)(F)F)cc3)cc2)[nH]c2cc(O)ccc2c1=O		0.139		
COc1ccc2[nH]c(-c3ccc(Cc4ccc(OC(F)(F)F)cc4)cc3)c(C)c(=O)c2c1		0.465		
Cc1c(-c2ccc(Oc3ccc(OC(F)(F)F)cc3)cc2)n(O)c2ccccc2c1=O	0.108	0.035	0.566	
Cc1c(-c2ccc(Cc3ccc(OC(F)(F)F)cc3)cc2)[nH]c2cc(F)c(F)cc2c1=O	0.0309	0.024	0.207	
COc1cc2[nH]c(-c3ccc(Cc4ccc(OC(F)(F)F)cc4)cc3)cc(=O)c2cc1F		0.039		
